Data set [1] concerns PC-12. Nature of the data set: Neuroprotective activity in rat PC12 cells assessed as decrease in 6-OHDA-induced apoptosis at 200 uM incubated for 6 hrs prior to 6-OHDA challenge measured after 24 hrs by annexin V/propidium iodide staining-based fluorescence microscopic analysis. The format is functional, cell-based. Summed up:
(§1)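 PC12 cells on coverslips (1×10^5/well) pretreated 6 h with compound, then given 100 μM 6-OHDA for 24 h at 37 °C. After two PBS washes, stained with Annexin V-FITC/PI, each diluted 1:100 in binding buffer and mixed 1:1. Imaged by fluorescence microscopy (ex 488; em 515–545 and 575–635 nm). Apoptotic and necrotic cells counted in five fields, three separate groups. Edaravone was the positive control.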

The subject of data set [2] is PC-12. Nature of the data set: Neuroprotective activity in rat PC12 cells assessed as decrease in 6-OHDA-induced cell death incubated for 6 hrs prior to 6-OHDA challenge measured after 24 hrs by MTT assay. The format is functional, cell-based. The method, boiled down: (§2)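 PC12 cells seeded at 1×10^5/well for 24 h, pretreated 6 h with compound (6.25–100 μM; DMSO stock diluted in PBS), then exposed to 100 μM 6-OHDA for 24 h at 37 °C. Viability read by MTT (5 mg/mL, 4 h), DMSO, absorbance 570 nm. Expressed as % of the PBS-treated control, mean ± SD, n = 3.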
(Tetrazolium assays rely on reduction of a dye to a coloured formazan, in cell work by metabolically active cells.)

For data set [3], the system named is PC-12. Nature of the data set: Neuroprotective activity in rat PC12 cells assessed as decrease in 6-OHDA-induced early and late apoptosis at 6.25 to 50 uM incubated for 6 hrs prior to 6-OHDA challenge measured after 24 hrs by annexin V/propidium iodide staining-based fluorescence microscopic analysis. The class given is functional, cell-based. The method, boiled down: as §1

For data set [4], the system named is PC-12. Nature of the data set: Neuroprotective activity in rat PC12 cells assessed as decrease in 6-OHDA-induced intracellular ROS level incubated for 6 hrs prior to 6-OHDA challenge measured after 24 hrs by DCFH-DA dye-based spectrofluor analysis. The format is functional, cell-based. The method, boiled down: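 PC12 cells (1×10^5/well) pretreated 6 h with compound at several concentrations one day after seeding, then given 100 μM 6-OHDA for 24 h at 37 °C. Loaded with DCFH-DA (1:1000 in DMEM) for 30 min at 37 °C, 5% CO2, then washed three times with PBS. DCF fluorescence read at 488/525 nm in five fields per well. Untreated cells are set to 100%, mean ± SD, n = 3. Edaravone was the positive control.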

Data set [5] concerns PC-12. The experiment in a line: Neuroprotective activity in rat PC12 cells assessed as decrease in H2O2-induced cell death at 100 uM incubated for 6 hrs prior to H2O2 challenge measured after 1 hr by MTT assay. The format is functional, cell-based. Summed up:
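PC12 cells seeded at 1×10^5/well for 24 h. Pretreated 6 h with compound (100 μM; DMSO stock diluted in PBS), then challenged with 300 μM H2O2 for 1 h at 37 °C. MTT at 5 mg/mL for 4 h, DMSO solubilisation, A570. Survival is given as % of the PBS-treated control, mean ± SD, n = 3. Vitamin C was the positive control.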

Data set [6] is described as follows: Cytotoxicity against rat PC12 cells assessed as cell viability at 100 uM incubated for 6 hrs prior to PBS treatment measured after 1 hr by MTT assay. The format is cell-based. To be noted: pc-12, 1 h.
For data set [7], the system named is PC-12. Nature of the data set: Neuroprotective activity in rat PC12 cells assessed as decrease in 6-OHDA-induced cell death at 6.25 to 100 uM incubated for 6 hrs prior to 6-OHDA challenge measured after 24 hrs by MTT assay. The format is functional, cell-based. Summed up:
as §2

Data set [8] has as its system PC-12. Nature of the data set: Neuroprotective activity in rat PC12 cells assessed as decrease in 6-OHDA-induced early and late apoptosis at 6.25 to 25 uM incubated for 6 hrs prior to 6-OHDA challenge measured after 24 hrs by annexin V/propidium iodide staining-based fluorescence microscopic analysis. The class given is functional, cell-based. The method, boiled down:
as §1

Data set [9] relates to PC-12. Nature of the data set: Neuroprotective activity in rat PC12 cells assessed as decrease in 6-OHDA-induced early and late apoptosis at 1.56 to 6.25 uM incubated for 6 hrs prior to 6-OHDA challenge measured after 24 hrs by annexin V/propidium iodide staining-based fluorescence microscopic analysis. The format is functional, cell-based. Summed up: as §1

In ChEMBL document CHEMBL3414450, “Synthetic phenylethanoid glycoside derivatives as potent neuroprotective agents” (Eur J Med Chem, 2015) one finds Activity data, which are given here for 9 molecules.

The source made the active and inactive calls. The calls are words filed in the database; no cut-off is given here.

For the molecule `CC1=NN(c2ccccc2)C(=O)C1`, the result in data set [1] was inactive.

In the case of `O=C(Cc1ccc(O)c(O)c1)O[C@H]1[C@H](O)[C@@H](O)[C@H](OCCc2ccc(O)c(O)c2)O[C@@H]1CO`, the values for the Activity entry in [2], in [4] and in data set [6] were “Dose-dependent effect”, “Dose-dependent effect” and “Non-toxic”, respectively. In addition, the outcome in [3] and in data set [5] was Active.

`O=C(/C=C/c1ccc(F)c(F)c1)O[C@H]1[C@H](O)[C@@H](O)[C@H](OCCc2ccc(O)c(O)c2)O[C@@H]1CO`: the result in [7] and in [5] was Active.

`O=C(/C=C/c1ccc(O)c(O)c1)O[C@H]1[C@H](O)[C@@H](O)[C@H](OCCc2ccc(O)c(O)c2)O[C@@H]1CO`: the result in data set [7] and in [5] was Active.

Turning to `OC[C@H]1O[C@@H](OCCc2ccc(O)c(O)c2)[C@H](O)[C@@H](O)[C@@H]1O`, the outcome in [7] and in data set [5] was Active.

In the case of `COC(=O)[C@]1(OC)C[C@H](O)[C@@H](NC(=O)/C=C/c2ccc(O)c(O)c2)[C@H]([C@H](O)[C@H](O)CO)O1`, the Activity result in data set [2] is “Dose-dependent effect”; in [4], “Dose-dependent effect”; in data set [6], “Non-toxic”. The result in data set [8] and in [5] was Active.

For `COc1ccc(/C=C/C(=O)O[C@H]2[C@H](O)[C@@H](O)[C@H](OCCc3ccc(O)c(O)c3)O[C@@H]2CO)cc1OC`, the result in data set [5] was inactive.

For the molecule `O=C(/C=C/c1ccc(O)c(O)c1)OCCc1ccc(O)c(O)c1`, the result in data set [9] and in data set [5] was Active. Moreover, the values for the Activity entry in data set [2], in [4] and in data set [6] were “Dose-dependent effect”, “Dose-dependent effect” and “Non-toxic”, respectively.

In the case of `O=C(/C=C/c1ccc(Cl)cc1)O[C@H]1[C@H](O)[C@@H](O)[C@H](OCCc2ccc(O)c(O)c2)O[C@@H]1CO`, the outcome in [7] and in data set [5] was Active.
